Published values collected from several papers.
COQ8A: Atypical kinase COQ8A, mitochondrial (COQ8A, Homo sapiens, UniProt Q8NI60)
PIK3CD: Phosphatidylinositol 4,5-bisphosphate 3-kinase catalytic subunit delta isoform (PIK3CD, Homo sapiens, UniProt O00329)
NTSR1: Neurotensin receptor type 1 (NTSR1, Homo sapiens, UniProt P30989)

CCCn1nc(C)c(-c2cc(C(=O)N3CCc4nc5cc(-c6ccccc6)[nH]n5c(=O)c4C3)[nH]n2)c1C  IC50 (COQ8A; ligand displacement; TR-FRET): 1720 nM
Cc1nc(Nc2ccc3c(c2)C(C)(C)C(=O)N3)c2ccccc2n1  IC50 (PIK3CD; enzyme activity; inhibitor; ADP detection): > 1000 nM
C[C@]12CCC(=O)C=C1CC[C@@H]1[C@@H]2[C@@H](O)C[C@@]2(C=O)[C@H]1CC[C@]2(O)C(=O)CO  EC50 (Mineralocorticoid receptor (NR3C2, Homo sapiens, UniProt P08235); reporter gene; agonist; luciferase): 19.6 nM
COc1ccc2c(c1)CCc1c-2n[nH]c1C(=O)N1CCc2nc3cc(-c4ccccc4)[nH]n3c(=O)c2C1  IC50 (COQ8A; ligand displacement; TR-FRET): 2730 nM
Cc1nc(Nc2ccc3c(c2)CC(=O)N3)c2ccccc2n1  IC50 (PIK3CD; enzyme activity; inhibitor; ADP detection): 397 nM
CC(C)Oc1ccc(S(=O)(=O)c2ccc(Oc3cc(OCC(N)=O)c(C(=O)C(Cl)Cl)cc3[N+](=O)[O-])cc2)cc1  IC50 ([Pyruvate dehydrogenase (acetyl-transferring)] kinase isozyme 1, mitochondrial (PDK1, Homo sapiens, UniProt Q15118); enzyme activity; inhibitor; ATP luminescence): 140 nM
Cc1ccc2c(=O)cc(C(=O)Nc3c(C(=O)c4ccc(F)cc4)oc4ccccc34)oc2c1C  IC50 (COQ8A; ligand displacement; TR-FRET): 9680 nM
COc1cc2ncnc(Nc3ccc4c(c3)/C(=C/c3ccccc3)C(=O)N4C)c2cc1OC  IC50 (PIK3CD; enzyme activity; inhibitor; ADP detection): 277 nM
COc1ccccc1C1CCN(c2nc(C3(C)CCCC3)nc3ccc(N(C)CCO)cc23)CC1  EC50 (NTSR1; β-arrestin recruitment; agonist): 40200 nM
NC(=O)c1ncc(N2CCCCC2)nc1Nc1ccc(C2CCN(C[C@H]3CCN(c4ccc5c(c4)C(=O)N(C4CCC(=O)NC4=O)C5=O)C3)CC2)cc1 (stereo partly drawn)  Kd (Tyrosine-protein kinase BTK (BTK, Homo sapiens, UniProt Q06187, L528W); binding; SPR): 88 nM
COc1cc(/C=C/C(=O)O)ccc1O  Kd (Sarcoplasmic/endoplasmic reticulum calcium ATPase 1 (ATP2A1, Oryctolagus cuniculus, UniProt P04191); binding; fluorescence; pH 7.2): 86000 nM
CC1(C)CCC(CN2CCN(c3ccc(C(=O)NS(=O)(=O)c4ccc(NCC5CCOCC5)c([N+](=O)[O-])c4)c(Oc4cnc5[nH]ccc5c4)c3)CC2)=C(c2ccc(Cl)cc2)C1  IC50 (COQ8A; ligand displacement; TR-FRET): 6110 nM
COc1ccccc1C1CCN(c2nc(C3(C(F)(F)F)CCCC3)nc3ccc(N(C)CCO)cc23)CC1  EC50 (NTSR1; β-arrestin recruitment; agonist): 18000 nM
CC(C)(C)OC(=O)N1CCN(Cc2ccn(Cc3ccc(Cl)cc3)c(=O)c2O)CC1  IC50 (Lysine-specific demethylase 4E (KDM4E, Homo sapiens, UniProt B2RXH2); enzyme activity; inhibitor; AlphaScreen): 6180 nM
COc1cc2ncnc(N(C)c3ccc4c(c3)/C(=C/c3ccccc3)C(=O)N4C)c2cc1OC (mixture of isomers)  IC50 (PIK3CD; enzyme activity; inhibitor; ADP detection): 416 nM
CCc1ccc(NC(=O)CSc2nc(-c3ccc(C)cc3)nc3c2Cc2c(CO)cnc(C)c2O3)cc1  IC50 (COQ8A; ligand displacement; TR-FRET): 8630 nM
Cc1nc(Nc2ccc3c(c2)C(C)(C)C(=O)N3C)c2ccccc2n1  IC50 (PIK3CD; enzyme activity; inhibitor; ADP detection): 719 nM
C=C[C@@]1(C)CC(=O)[C@]2(O)[C@@]3(C)[C@@H](O)CCC(C)(C)[C@@H]3[C@H](O)[C@H](OC(C)=O)[C@@]2(C)O1  EC50 (Adenylate cyclase type 5 (ADCY5, Homo sapiens, UniProt O95622); cAMP; agonist; TR-FRET): 10000 nM
